Where a SMILES comes first, the peptide text is derived from it. [ ]: non-standard residue; d: D form. Phe(4-NO2) = N[C@@H](Cc1ccc([N+](=O)[O-])cc1)C(=O)O; Phe(4-I) = N[C@@H](Cc1ccc(I)cc1)C(=O)O; Sar = CNCC(=O)O
Assays:
Oryctolagus cuniculus [1] = species on record: Oryctolagus cuniculus; test: Antagonist activity pA2, was measured in the in vitro rabbit aorta strip assay; assay type: functional; conditions: read-out: pA2 (converted)
Summary of the method: (§1)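 Isolated rabbit aorta strip (method of Rioux et al.); pA2 against the ANG II dose-response curve, determined at low antagonist doses within the competitive-inhibition range.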

Rattus norvegicus [2] = test: Residual ANG II-like antagonist activity, ID50 was measured in vivo, in the rat blood pressure assay; Partial angonist; assay type: functional, organism-based; conditions: filed as partial agonist
[3] = system: Angiotensin II receptor (Oryctolagus cuniculus); test: Angiotensin II-like agonist activity, measured in the in vitro rabbit aorta strip assay
[4] = biological target: Angiotensin II receptor (Rattus norvegicus) (UniProt P29089+P25095+P35351); test: In vivo blood pressure increase produced by a 1 ug bolus i.v.; assay type: functional, organism-based
Summary of the method: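 Rat blood pressure assay (Regoli et al.); agonist activity read as the mmHg rise in blood pressure after a 1 μg intravenous bolus of compound.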

Oryctolagus cuniculus [5] = species on record: Oryctolagus cuniculus; test: Agonist, ''ANG II-like'' activity was measured in the in vitro rabbit aorta strip assay; + = mixed agonist-antagonist effects seen above 100n g/mL; assay type: functional
Summary of the method: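 Isolated rabbit aorta strip (method of Rioux et al.); contractile agonist activity expressed as percent of the response to ANG II.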

Oryctolagus cuniculus [6] = species on record: Oryctolagus cuniculus; test: Antagonist activity pA2, was measured in the in vitro rabbit aorta strip assay; + = mixed agonist-antagonist effects seen above 100n g/mL; assay type: functional; summary of the method: as §1
Rattus norvegicus [7] = test: Residual ANG II-like antagonist activity, ID50 was measured in vivo, in the rat blood pressure assay; + means slight antagonist effect; assay type: functional, organism-based; conditions: filed as antagonist

| Compound | Kb (Oryctolagus cuniculus [1]) [nM] | ID50 (Rattus norvegicus [2]) | Activity [3] [%] | Blood pressure [4] [mmHg] | Activity (Oryctolagus cuniculus [5]) | pA2 (Oryctolagus cuniculus [6]) | ID50 (Rattus norvegicus [7]) |
| --- | --- | --- | --- | --- | --- | --- | --- |
| CC[C@H](C)[C@H](NC(=O)[C@H](Cc1ccc(I)cc1)NC(=O)[C@@H](NC(=O)[C@H](CCCN=C(N)N)NC(=O)CNC)C(C)C)C(=O)N[C@@H](Cc1c[nH]cn1)C(=O)N1CCC[C@H]1C(=O)N[C@@H](Cc1ccccc1)C(=O)O (H-[Sar]RV[Phe(4-I)]IHPF-OH) | 251 | Partial agonist | 0 | 80 |  |  |  |
| CC[C@H](C)[C@H](NC(=O)[C@H](Cc1ccc([N+](=O)[O-])cc1)NC(=O)[C@@H](NC(=O)[C@H](CCCN=C(N)N)NC(=O)CNC)C(C)C)C(=O)N[C@@H](Cc1c[nH]cn1)C(=O)N1CCC[C@H]1C(=O)N[C@@H](Cc1ccccc1)C(=O)O (H-[Sar]RV[Phe(4-NO2)]IHPF-OH) |  |  |  |  | mixed agonist-antagonist effects seen above 100n g/mL | mixed agonist-antagonist effects seen above 100n g/mL |  |
| H-DRVFIHPF-OH |  |  | 11 | 20 |  |  | Partial antagonist |
